Efflux pump inh: inhibitors of Candida antifungal efflux pumps expressed in yeast; S. cerevisiae Candida pump triplex, Nile Red efflux; inhibition, % at 10 µM; 330,000 tested, 0.44% active; AID 485275;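 active means plate passing quality check with inhibition over a set limit, or well fluorescence over plate mean plus 4 SD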;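 further: Nile Red retained in pooled yeast measured as flow cytometry median fluorescence; 0% = buffer negative control and 100% = Enniatin B positive control; higher means more Nile Red kept so more efflux inhibition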
AHR act: human AHR activation; AHR-responsive luciferase reporter cells, luminescence; P35869; activation, % at 5 µM; 320,000 tested, 2.5% active; in the data active means activation above about 47%;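 further: 0% = vehicle wells and 100% = reference agonist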
Target sequence (P35869 whole entry, looked up): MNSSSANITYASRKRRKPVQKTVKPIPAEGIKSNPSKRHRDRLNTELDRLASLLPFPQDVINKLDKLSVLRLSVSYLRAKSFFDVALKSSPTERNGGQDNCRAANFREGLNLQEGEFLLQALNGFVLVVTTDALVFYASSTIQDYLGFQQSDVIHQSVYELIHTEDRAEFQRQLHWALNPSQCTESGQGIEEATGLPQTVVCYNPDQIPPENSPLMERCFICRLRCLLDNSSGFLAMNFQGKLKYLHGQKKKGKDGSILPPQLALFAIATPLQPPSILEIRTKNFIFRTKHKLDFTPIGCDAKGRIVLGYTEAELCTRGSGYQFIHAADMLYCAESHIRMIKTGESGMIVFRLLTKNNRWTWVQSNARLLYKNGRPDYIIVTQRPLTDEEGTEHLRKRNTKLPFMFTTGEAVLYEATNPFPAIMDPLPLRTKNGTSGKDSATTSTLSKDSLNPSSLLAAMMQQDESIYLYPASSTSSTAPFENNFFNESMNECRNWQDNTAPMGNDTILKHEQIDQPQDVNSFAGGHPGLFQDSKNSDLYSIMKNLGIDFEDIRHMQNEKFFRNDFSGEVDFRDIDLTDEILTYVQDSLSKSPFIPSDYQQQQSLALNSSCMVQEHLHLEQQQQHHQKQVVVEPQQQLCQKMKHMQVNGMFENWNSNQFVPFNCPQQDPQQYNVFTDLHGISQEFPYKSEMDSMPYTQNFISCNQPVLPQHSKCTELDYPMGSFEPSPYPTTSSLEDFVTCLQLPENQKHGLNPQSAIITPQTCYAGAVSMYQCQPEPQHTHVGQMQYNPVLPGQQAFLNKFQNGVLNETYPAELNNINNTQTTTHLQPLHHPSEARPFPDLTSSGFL
SMARCA2 activ: activators of SMARCA2 function | MG213 cells, MMTV-luciferase reporter, dexamethasone, overnight | activation, % at 9.1 µM | 370,000 tested, 1% active | AID 652017; in the data active means activation above about 7.8%;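 further: 0% = vehicle wells and 100% = reference activator wells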
TbMetRS inhib: blocks T. brucei methionyl-tRNA synthetase activity; 360,000 tested, 0.4% active; purified T. brucei MetRS, ATP depletion, Kinase-Glo luminescence; inhibition, % at 11.9 µM; AID 624268;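 active means inhibition above a per-plate cutoff of the control wells' mean inhibition plus 3 SD, cut at about 5.5% in these data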;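 further: 0% = DMSO wells median and 100% = median of wells with control inhibitor compound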
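Material: parasite MetRS enzyme / Replication: singlicate, one well per compound / Signal: luminescence of leftover ATP / Schedule: 2 h aminoacylation at 25 °C after 15 min preincubation / Medium: HEPES-MgCl2-KCl buffer plus DTT, spermine, BSA, pyrophosphatase / Doses: 11.9 µM single point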
H9c2 TAG inh: inhibitors of triacylglycerol accumulation | H9c2 cells, Nile Red lipid (TAG) fluorescence; cells loaded with 200 µM oleic acid | inhibition, % at 12.5 µM | 230,000 tested, 0.66% active | AID 651582;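 active means pattern-corrected inhibition of lipid staining of at least 50% with the nuclear-stain viability signal not falling by more than 50%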;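 further: 0% = DMSO wells and 100% = triacsin C control wells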
SMARCA2 act conf: SMARCA2 activation, confirmation screen. shares compounds with SMARCA2 activ. MG213 cells, MMTV-luciferase with dexamethasone, luminescence, overnight; MG213 cells expressing E1A, Rb sequestered; DMSO wells 0%, reference activator 100%. activation, % at 9.1 µM. 3,500 tested, 30% active;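 active means activation above its plate's cutoff, the mean activation of tested wells plus 3 SD, cut at about 7.9% in these data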
VP16 Luc act: GAL4-VP16 reporter activation counter-screen. activation, % at 9.1 µM. AID 686939. 3,500 tested, 41% active. shares compounds with SMARCA2 activ. HEK293 GAL4-VP16 pG5luc reporter, luciferase luminescence; scaled: DMSO wells 0%, SAHA wells 100%;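 active means activation above the solvent-only control well mean plus 3 SD, averaged across control plates, cut at about 5.2% in these data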
* = called active by the depositor; . = no result shown. The list is not random: actives were taken first. Their share in the collection is about 4.1%.

SMILES	Efflux pump inh	AHR act	SMARCA2 activ	TbMetRS inhib	H9c2 TAG inh	SMARCA2 act conf	VP16 Luc act
COc1cc(C2Oc3ccccc3C=C2[N+](=O)[O-])cc(OC)c1OC (stereo not drawn)	.	.	21*	0	4	-13	3
CC(C)C(=O)Nc1ccc(NC(=O)c2ccco2)cn1	0	1	8.1*	0	18	5	2
COc1ccc2c(c1)[C@@H](NC(=O)c1ccncc1)[C@@H]1Cc3ccccc3[C@H]21	.	.	-4	.	.	.	.
COC(=O)[C@@]12CCCCC3=C1N(CCC3)C(=O)[C@H]2CC(=O)N1CCC(c2ccccc2)CC1	.	.	-3	.	.	.	.
Cc1ccc(/C=C(\C#N)c2nc3ccccc3[nH]2)s1	0	93*	10*	0	.	19*	11*
COC(=O)[C@]12C[C@H](CC(=O)NCC34CC5CC(CC(C5)C3)C4)C(=O)N(Cc3ccco3)C1=C[C@H](COCc1ccccc1)O[C@@H]2C	.	.	-2	.	.	.	.
COc1ccc(C(=O)NN)cc1	0	8	1	0	-6	.	.
O=C(Cc1ccccc1F)N1CCC(n2nnc3ncccc32)CC1	.	.	-6	.	.	.	.
COC(=O)c1cc2c(c3c4ccccc4n(S(=O)(=O)c4ccc(C)cc4)c13)C(=O)N(Cc1ccccc1)C2	.	.	-5	.	.	.	.
C(#CC1=CCCCC1)CNCC1CC1	.	.	1	.	.	.	.
O=C(c1ccc(COc2ccc3c(c2)CCC3)o1)N1CCN(c2ccccc2)CC1	0	18	3	0	.	.	.
COc1ccc2nc(NC(=O)Nc3ccccc3OC)sc2c1	0	2	12*	0	.	6	10*
O=c1[nH]c(-c2ccncc2)nc2ccccc12	0	14	0	-1	-9	.	.
Cc1ccc(-n2ncc3c(NCCCN4CCCC4=O)ncnc32)c(C)c1	0	-2	4	-1	13	.	.
CN(CCO)c1cccc2c1S(=O)(=O)N(Cc1cn(Cc3ccc(F)cc3)nn1)Cc1ccccc1O2	.	.	-1	.	.	.	.
Cc1ccnc(NC(=O)Cn2cc([N+](=O)[O-])cn2)c1	0	-2	16*	0	5	7	5.8*
O=C(CSc1nnc(-c2cccnc2)o1)Nc1nccs1	1	3	9.1*	0	7	5	2
C/C(=N/NC(=O)c1ccco1)c1ccc(Br)s1	0	.	0	0	4	.	.
COc1cc2c(cc1NC(=O)CSc1nnc(-c3ccccn3)n1-c1ccccc1)oc1ccccc12	.	.	2	.	.	.	.
O=C(NCCN1C(=O)S/C(=C\c2ccc(Cl)cc2Cl)C1=O)C1=COCCO1	0	2	8.1*	-1	0	4	0
CS(=O)(=O)c1ccc(C(=O)OCC(=O)NCc2cccs2)cc1[N+](=O)[O-]	0	1	12*	0	51*	-14	2
CC(CCc1ccccc1)NC(=O)C(Cc1ccccc1)NS(=O)(=O)c1cccs1 (stereo not drawn)	0	1	-5	-1	.	.	.
COc1ccccc1NC(=O)Nc1ccc(S(=O)(=O)Nc2onc(C)c2C)cc1	0	3	8.2*	0	9	-1	0
COc1ccc(/C=C/C(=O)c2ccc3c(c2)OCO3)c(OC)c1	0	12	11*	0	0	8.8*	8.0*
CCC(Sc1nc2ccccc2c(=O)n1CC1CCCO1)C(=O)NCc1cccnc1 (stereo not drawn)	0	1	8.3*	-1	.	0	0
SMILES	Efflux pump inh	AHR act	SMARCA2 activ	TbMetRS inhib	H9c2 TAG inh	SMARCA2 act conf	VP16 Luc act
COc1ccc(-c2cc(NC=O)c3ncc(-c4ccc(OC)c(OC)c4)n3c2)cc1OC	.	.	13*	0	14	15*	8.6*
O=C(NCc1ccc(F)cc1)c1c2c(nc3ccccc13)CCC2	0	8	9.4*	0	0	3	2
Nn1c(SCc2cccc3ccccc23)nnc1-c1cc(-c2ccc(Cl)cc2)n[nH]1	.	.	-7	.	.	.	.
COc1ccc(NS(=O)(=O)/C=C/c2ccccc2)cc1	0	-6	8.6*	0	.	-2	2
N#C/C(=N\Nc1cccc(F)c1)C(=N)N1CCCCCC1	0	28	8.5*	0	0	7	11*
COc1ccc(S[C@]2(C(=O)N(C)C)CC(=O)N(c3ccsc3)[C@@H]2c2ccc(OC)cc2)cc1	.	.	-4	.	.	.	.
O=C(Nc1ccccc1Br)C1CCN(C(=O)Cc2ccccc2)CC1	0	0	9.0*	0	.	-3	2
O=C(N/N=C/C(Br)=C\c1ccccc1)c1ccco1	0	11	9.4*	0	2	7	17*
COc1ccc(NC(=O)C[C@H]2C(=O)N(C3CCCCC3)C[C@@H]2CSC)cc1	.	.	8.3*	1	-3	-2	1
CCC(=O)Nc1cc(C(=O)OCC(=O)c2ccccc2)ccc1C	0	10	11*	-1	.	4	7.7*
CCCCOCCCNC(=O)C[C@H]1C[C@@]2(C(=O)OC)C(=C[C@H](C3CCCC3)O[C@@H]2C)N(CCc2ccc(OC)c(OC)c2)C1=O	.	.	-2	.	.	.	.
O=C(CSc1nnc(-c2ccccn2)n1-c1ccccc1)c1ccc(F)cc1	.	.	-2	.	.	.	.
COc1ccc(-c2nc3c(C(=O)NCCN(C)C)cccc3c3ccccc23)cc1	.	.	12*	0	-3	26*	1
O=C(O)CCCN1C(=O)c2cccc3cccc(c23)C1=O	0	-3	-1	0	.	.	.
CN(C)CCCNC(=O)c1ccccn1	0	-5	8.4*	0	4	-4	0
COc1cccc(C(=O)Nc2ccc3ccccc3c2)c1	0	15	2	0	3	.	.
CCOC(=O)[C@@H]1c2[nH]c3ccccc3c2C[C@@]2(C(=O)OC)C=CCN12	.	.	-1	.	.	.	.
CC(=O)c1ccc(NC(=O)c2cccs2)cc1	0	0	12*	-1	.	10*	10*
CCCCNC(=O)C[C@H]1C[C@@]2(C(=O)OC)C(=C[C@H](C(C)(C)C)O[C@@H]2C)N(Cc2ccc(Cl)cc2Cl)C1=O	.	.	-5	.	.	.	.
CCC(C)(C)C(=O)N1CCc2cc(S(=O)(=O)N(C)Cc3ccco3)ccc21	.	.	2	.	.	.	.
OC(c1ccccc1)(c1ccccc1)C1CCN(CCCOc2ccc(-c3ccc(F)cc3F)cc2)CC1	.	.	-7	.	.	.	.
CC(NC(=O)c1ccccc1Cl)C(=O)Nc1ccc2c(c1)OCO2 (stereo not drawn)	.	.	-1	0	18	.	.
Cc1ccc(S(=O)(=O)NCC(=O)N2CCN(c3ccccn3)CC2)cc1C	.	.	-3	.	.	.	.
COc1ccc(OCC(=O)Nc2ccccc2OC)cc1	0	0	2	-1	.	.	.

High-throughput results (PubChem BioAssay)
